{"data": "Published values pooled from the literature", "target": "Calcium/calmodulin-dependent protein kinase kinase 1 (CAMKK1, Homo sapiens, UniProt Q8N5S9)", "note": "Lines come from different studies, so protocols differ."}
{"Compound": "Cc1ccc(C(=O)NCc2ccsc2)cc1C#Cc1cn(C(C)C)c2ncnc(N)c12", "effect on": "enzyme activity", "mode": "inhibitor", "tested at": "1 µM", "quantity": "activity vs control", "value": "84%"}
{"Compound": "Cn1c2c(c3ccc(Cl)c(Cl)c31)C(C#N)C1(CCOCC1)NC2=O (stereo not shown)", "effect on": "thermal stability", "technique": "DSF", "tested at": "10 µM", "quantity": "ΔTm", "value": "1.2 °C"}
{"Compound": "Cc1c(NC(=O)c2cc(C(N)=O)nc3cc(F)ccc23)c(C(F)(F)F)nn1Cc1ccc(C#N)cc1", "effect on": "cell-free assay", "technique": "competition with immobilised ligand", "tested at": "1 µM", "quantity": "remaining binding", "value": "97%"}
{"Compound": "Cn1c2c(c3ccc(Cl)c(Cl)c31)C(C#N)C1(CCN(C(=O)OC(C)(C)C)CC1)NC2=O (racemic)", "effect on": "thermal stability", "technique": "DSF", "tested at": "10 µM", "quantity": "ΔTm", "value": "-0.1 °C"}
{"Compound": "CC1=C(C#N)C(c2ccc3c(c2)c(NC(=O)c2ccccc2C)nn3C)C(C#N)=C(C)N1", "effect on": "cell-free assay", "technique": "competition with immobilised ligand", "tested at": "1 µM", "quantity": "remaining binding", "value": "100%"}
{"Compound": "CCN1CCC2(CC1)NC(=O)c1c(c3ccc(Cl)c(Cl)c3n1C)C2C#N (racemic)", "effect on": "thermal stability", "technique": "DSF", "tested at": "10 µM", "quantity": "ΔTm", "value": "-0.1 °C"}
{"Compound": "COCCOc1nc(-c2ccc(Cl)nc2)nc2c1CN(C(=O)c1ncn3ccccc13)CC2", "effect on": "cell-free assay", "technique": "competition with immobilised ligand", "tested at": "0.1 µM", "quantity": "remaining binding", "value": "100%"}
{"Compound": "COc1cc(Nc2c(C#N)cnc3cc(OCCCN4CCN(C)CC4)c(OC)cc23)c(Cl)cc1Cl", "effect on": "cell-free assay", "tested at": "0.5 µM", "quantity": "remaining signal", "value": "84.8%"}
{"Compound": "Nc1ncnc2occ(-c3ccc(NC(=O)Nc4cc(C(F)(F)F)ccc4F)cc3)c12", "effect on": "cell-free assay", "mode": "inhibitor", "tested at": "20 µM", "quantity": "remaining signal", "value": "28%"}
{"Compound": "CC(C)(C)c1nc2c(s1)c1nc(N)ncc1c1ccc(NS(=O)(=O)c3c(F)cccc3F)c(F)c12", "effect on": "enzyme activity", "mode": "inhibitor", "technique": "radiometric", "tested at": "1 µM", "quantity": "remaining activity", "value": "88%"}
{"Compound": "Nc1nc(Nc2ccc(S(N)(=O)=O)cc2)nn1C(=O)c1c(F)cccc1F", "effect on": "cell-free assay", "tested at": "0.5 µM", "quantity": "remaining signal", "value": "86.4%"}
{"Compound": "NS(=O)(=O)c1cc(NC(=O)Cc2ccccc2)ccc1Oc1cccc(Cl)c1", "effect on": "cell-free assay", "technique": "competition with immobilised ligand", "tested at": "1 µM", "quantity": "remaining binding", "value": "100%"}
{"Compound": "Cc1sc(C(=O)NC2COC2)cc1-n1cc(NC(=O)Nc2c(F)cccc2Cl)cn1", "effect on": "enzyme activity", "mode": "inhibitor", "tested at": "10 µM", "quantity": "remaining activity", "value": "121%"}
{"Compound": "Cc1ccc(C(=O)Nc2ccc(CN3CCN(C)CC3)c(C(F)(F)F)c2)cc1C#Cc1cnc2cccnn12", "effect on": "enzyme activity", "mode": "inhibitor", "tested at": "23.5 nM", "quantity": "remaining activity", "value": "85%"}
{"Compound": "O=C1Nc2ccc(Cl)cc2C1=Cc1cc(Cl)c(O)c(Cl)c1", "effect on": "cell-free assay", "tested at": "0.5 µM", "quantity": "remaining signal", "value": "52.5%"}
{"Compound": "CCCCN(CCCC)C(=O)CN1C[C@H](c2cc(OC)c3c(c2)OCO3)[C@@H](C(=O)O)[C@@H]1CC(C)(C)CCC", "effect on": "cell-free assay", "technique": "competition with immobilised ligand", "tested at": "1 µM", "quantity": "remaining binding", "value": "100%"}
{"Compound": "O=C(Nc1cnn(-c2csc(C(=O)NC3COC3)c2)c1)Nc1ccccc1Cl", "effect on": "enzyme activity", "mode": "inhibitor", "tested at": "5 µM", "quantity": "remaining activity", "value": "130%"}
{"Compound": "Cc1nccc(COC(=O)N2C[C@@H]3[C@@H](CNC(=O)c4ccc5[nH]nnc5c4)[C@@H]3C2)n1", "effect on": "cell-free assay", "technique": "competition with immobilised ligand", "tested at": "1 µM", "quantity": "remaining binding", "value": "100%"}
{"Compound": "c1ccc(CNc2nc(N3CCOc4ccccc43)nc3c2CCCC3)cc1", "effect on": "target engagement in cells", "mode": "inhibitor", "technique": "chemoproteomics", "tested at": "20 mM", "quantity": "inhibition", "value": "-7.1%"}
